Data: PubChem BioAssay AID624018 (Broad Institute, 2012)
The source made the active and inactive calls.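 Rule for the calls: active = fitted curve reaches a 35% signal drop at a concentration no higher than twice the top valid dose, in duplicate at both wavelengths; inactive = the rest, including activity in the opposite direction.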

Test system: not listed separately
Experiment: P. aeruginosa growth delay under iron chelation, dose response, absorbance 405 nm, dry powder (AID 624018)
Settings: P. aeruginosa growth with EDDHA, absorbance 405 nm, 24-30 h; at 16 µM (top of the series)
In short: (§1)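 Assay system: P. aeruginosa ATCC 15692 cells. Doses: 3-fold compound dilution series. Timing: 24-30 h exposure at 37 °C. Signal: absorbance at 405 nm reflecting pyoverdine production.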

SMILES | activity change, negative = inhibition
Cc1ccc(C(C#N)c2ccccc2OC(F)(F)F)nc1C#N (stereo unspecified) | -20.9% (inactive)

Same assay, conditions: P. aeruginosa growth with EDDHA, absorbance 405 nm, 24-30 h; at 50 µM (top of the series)

SMILES | activity change, negative = inhibition
CCCCC(C#N)c1ccc(Cl)cc1 (stereo unspecified) | -4.2% (inactive)
N#CC(c1ccc(Cl)cc1)c1ccc(C(F)(F)F)cn1 (stereo unspecified) | 4.01% (inactive)
N#CC(c1ccc(C(F)(F)F)cc1)c1cccc(Cl)n1 (stereo unspecified) | -8.88% (inactive)
N#CC(CC1CC1)c1ccc(Cl)cc1 (stereo unspecified) | -14.4% (inactive)
CCCCC(C#N)c1ccc(F)cc1 (stereo unspecified) | -10.3% (inactive)
N#CC(c1cccc(Cl)n1)c1ccc(Cl)cc1Cl (stereo unspecified) | -22.8% (inactive)
CCCCC(C#N)c1ccc(C(F)(F)F)cc1 (stereo unspecified) | -6.7% (inactive)
N#Cc1cccc(C(C#N)c2ccc(Cl)cc2Cl)n1 (stereo unspecified) | -3.73% (inactive)
N#CC(c1ccc(F)cc1)c1ccc(C(F)(F)F)c(Cl)n1 (stereo unspecified) | -5.95% (inactive)
N#CC(c1cccc(Cl)n1)c1ccccc1OC(F)(F)F (stereo unspecified) | -14.6% (inactive)
Cc1cccc(C(C#N)c2ccc(Cl)cc2)n1 (stereo unspecified) | -2.34% (inactive)
N#Cc1cccc(C(C#N)c2ccc(Cl)cc2F)n1 (stereo unspecified) | -14.6% (inactive)
N#CC(c1ccc(Cl)cc1Cl)c1ncccc1Cl (stereo unspecified) | 2.07% (inactive)
Cc1ccc(C(C#N)c2ccc(F)cc2)nc1C#N (stereo unspecified) | -6.49% (inactive)
Cc1ccc(C(C#N)c2ccc(Cl)cc2)nc1 (stereo unspecified) | -8.79% (inactive)
N#CC(c1ccc(C(F)(F)F)cc1)c1ccc(C(F)(F)F)c(Cl)n1 (stereo unspecified) | -6.74% (inactive)

SMILES | activity change, negative = inhibition
CC(C#N)(c1ccc(Cl)cc1)c1ccc(C(F)(F)F)cn1 (stereo unspecified) | -3.75% (inactive)
N#Cc1ccc(C(C#N)c2ccc(Cl)cc2Cl)nc1 (stereo unspecified) | 1.04% (inactive)
CCCCC(C#N)c1ccccc1OC(F)(F)F (stereo unspecified) | -4.38% (inactive)
CCCC(C#N)c1ccc(Cl)cc1 (stereo unspecified) | -12.6% (inactive)
N#CC(c1ccc(C(F)(F)F)cc1)c1cccc(C(F)(F)F)n1 (stereo unspecified) | -4.57% (inactive)
N#Cc1cccc(C(C#N)c2ccccc2OC(F)(F)F)n1 (stereo unspecified) | -10.3% (inactive)
CCCCC(C#N)c1ccc(Cl)cc1F (stereo unspecified) | -1.21% (inactive)
N#Cc1cccc(C(C#N)c2ccc(Cl)cc2)n1 (stereo unspecified) | -11.9% (inactive)
CCCCC(C#N)c1ccc(Cl)cc1Cl (stereo unspecified) | -10.8% (inactive)
N#CC(c1ccc(Cl)cc1)c1ccc(C(F)(F)F)c(Cl)n1 (stereo unspecified) | 11.9% (inactive)
N#Cc1ccc(C(C#N)c2ccc(Cl)cc2)nc1 (stereo unspecified) | -10.4% (inactive)
N#CC(c1ccc(C(F)(F)F)c(Cl)n1)c1ccc(Cl)cc1Cl (stereo unspecified) | 4.93% (inactive)
N#CC(c1cccc(C(F)(F)F)n1)c1ccccc1OC(F)(F)F (stereo unspecified) | -7.42% (inactive)
Cc1ccc(C(C#N)c2ccc(Cl)cc2)nc1C#N (stereo unspecified) | -4.08% (inactive)
N#CC(c1ccc(C(F)(F)F)c(Cl)n1)c1ccccc1OC(F)(F)F (stereo unspecified) | -8.72% (inactive)

Test system: P. aeruginosa growth with EDDHA, absorbance 405 nm, 24-30 h
Experiment: as above
Settings: not given
In short: as §1

SMILES | AC35 [µM]
N#CC(c1ccc(Cl)cc1)c1ncccc1Cl (stereo unspecified) | 12.6
N#CC(c1ccc(F)cc1)c1cccc(C(F)(F)F)n1 (stereo unspecified) | 37.6
N#CC(c1ccc(Cl)cc1)c1cccc(C(F)(F)F)n1 (stereo unspecified) | 19.5
N#CC(c1cccc(C(F)(F)F)n1)c1ccc(Cl)cc1F (stereo unspecified) | 22.7
